The test system of series [1] is BaF3. The series is described as follows: Antitumor activity against mouse BA/F3 cells expressing Kit exon 11 deletion (557 to 558 residues) and V654 mutant (unknown origin) allografted in CB17 SCID mouse assessed as tumor regression at 80 mg/kg, po qd measured on last day of dosing. It counts as functional. In short, it runs like this:
(§1)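 Ba/F3 cells bearing the KIT exon 11 del/D816H or exon 11 del/V654A mutation were grown as allografts in mice. Compounds were given p.o. once (QD) or twice daily (BD), and vehicle was given BD p.o. Tumor growth inhibition and regression (%) were taken on the last day of dosing. p-values were calculated relative to vehicle.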

The test system of series [2] is Platelet-derived growth factor receptor alpha (Homo sapiens), P16234 [V561D,D842V].
Series [3] addresses Platelet-derived growth factor receptor alpha (Homo sapiens) (UniProt P16234).
In series [4] the target is Platelet-derived growth factor receptor beta (Homo sapiens) (UniProt P09619). Description: Inhibition of TEL-fused PDGFRbeta (unknown origin) transfected in mouse BA/F3 cells assessed as inhibition of cell growth incubated for 72 hrs by MTS assay. It counts as cell-based.
For series [5], the system named is Mast/stem cell growth factor receptor Kit (Homo sapiens), P10721 [UNDEFINED MUTATION].
A short description of series [6]: Cytotoxicity in mouse parental BA/F3 cells incubated for 72 hrs by MTS assay. It counts as cell-based, BaF3.
In series [7] the test system is Mast/stem cell growth factor receptor Kit (Homo sapiens), P10721 [UNDEFINED MUTATION]. This is another data set of the same source.
The target in series [8] is Mast/stem cell growth factor receptor Kit (Homo sapiens) (UniProt P10721).
Series [9] deals with Mast/stem cell growth factor receptor Kit (Homo sapiens), P10721 [V560D,D816H].
Series [10] has as its system Mast/stem cell growth factor receptor Kit (Homo sapiens), P10721 [UNDEFINED MUTATION]. The source holds these as a separate data set.
The target in series [11] is Mast/stem cell growth factor receptor Kit (Homo sapiens) (UniProt P10721). The source holds these as a separate data set.
Series [12] relates to Mast/stem cell growth factor receptor Kit (Homo sapiens), P10721 [UNDEFINED MUTATION]. This is another data set of the same source.
For series [13], the system named is BaF3. The series is described as follows: Antitumor activity against mouse BA/F3 cells expressing Kit exon 11 deletion (557 to 558 residues) and V654 mutant (unknown origin) allografted in CB17 SCID mouse assessed as inhibition of tumor growth at 80 mg/kg, po qd measured on last day of dosing. It counts as functional. The settings on record: read-out: TGI. Put shortly:
as §1

For series [14], the system named is BaF3. Description: Antitumor activity against mouse BA/F3 cells expressing Kit exon 11 deletion (557 to 558 residues) and V654 mutant (unknown origin) allografted in CB17 SCID mouse assessed as tumor regression at 300 mg/kg, po qd measured on last day of dosing. It counts as functional. Put shortly:
as §1

Series [15] deals with BaF3. Description: Antitumor activity against mouse BA/F3 cells expressing Kit exon 11 deletion (557 to 558 residues) and V654 mutant (unknown origin) allografted in CB17 SCID mouse assessed as inhibition of tumor growth at 300 mg/kg, po qd measured on last day of dosing. It counts as functional. The settings on record: read-out: TGI. Put shortly: as §1
Series [16] has as its target Mast/stem cell growth factor receptor Kit (Homo sapiens) (UniProt P10721). The source holds these as a separate data set.
Series [17] deals with Mast/stem cell growth factor receptor Kit (Homo sapiens), P10721 [V560D].
For series [18], the system named is Mast/stem cell growth factor receptor Kit (Homo sapiens), P10721 [UNDEFINED MUTATION]. This is another data set of the same source.
The subject of series [19] is BaF3. Description: Antitumor activity against mouse BA/F3 cells expressing Kit exon 11 deletion (557 to 558 residues) and D816H mutant (unknown origin) allografted in CB17 SCID mouse assessed as tumor regression at 300 mg/kg, po qd measured on last day of dosing. It counts as functional. In short, it runs like this: as §1
In series [20] the target is Mast/stem cell growth factor receptor Kit (Homo sapiens) (UniProt P10721). This is another data set of the same source.
The subject of series [21] is BaF3. The series is described as follows: Antitumor activity against mouse BA/F3 cells expressing Kit exon 11 deletion (557 to 558 residues) and D816H mutant (unknown origin) allografted in CB17 SCID mouse assessed as inhibition of tumor growth at 300 mg/kg, po qd measured on last day of dosing. It counts as functional. The settings on record: read-out: TGI. In short, it runs like this: as §1

The test system of series [22] is Mast/stem cell growth factor receptor Kit (Homo sapiens), P10721 [D816V].
Series [23] has as its system Mast/stem cell growth factor receptor Kit (Homo sapiens), P10721 [V560D,V654A].
Series [24] deals with Mast/stem cell growth factor receptor Kit (Homo sapiens) (UniProt P10721). The source holds these as a separate data set.
Series [25] concerns Mast/stem cell growth factor receptor Kit (Homo sapiens), P10721 [UNDEFINED MUTATION]. This is another data set of the same source.
For series [26] the test system is unchanged. The source holds these as a separate data set.
Series [27] concerns the target Vascular endothelial growth factor receptor 2 (Homo sapiens) (UniProt P35968).
The nature of series [28]: Protein binding in rat plasma. It counts as ADME, cell-free. The settings on record: pooled result: one value given for 4 cell lines, strains, targets or settings, read-out: PPB (converted).
Series [29] is filed under the species Homo sapiens. Description: Selectivity index, ratio of GI50 for inhibition of Kit exon 11 deletion and D816H mutant (unknown origin) transfected in mouse BA/F3 cells assessed as inhibition of cell growth to GI50 for inhibition of KDR (unknown origin) transfected in mouse BA/F3 cells assessed as inhibition of cell growth. It counts as cell-based.
The subject of series [30] is BaF3. Description: Antitumor activity against mouse BA/F3 cells expressing Kit exon 11 deletion (557 to 558 residues) and D816H mutant (unknown origin) allografted in CB17 SCID mouse assessed as inhibition of tumor growth at 100 mg/kg, po qd measured on last day of dosing. It counts as functional. The settings on record: read-out: TGI. Put shortly:
as §1

The subject of series [31] is BaF3. The series is described as follows: Antitumor activity against mouse BA/F3 cells expressing Kit exon 11 deletion (557 to 558 residues) and D816H mutant (unknown origin) allografted in CB17 SCID mouse assessed as tumor regression at 100 mg/kg, po qd measured on last day of dosing. It counts as functional. In short, it runs like this: as §1

Chain of Mast/stem cell growth factor receptor Kit (Homo sapiens), P10721 [V560D] (P10721 whole entry V560D): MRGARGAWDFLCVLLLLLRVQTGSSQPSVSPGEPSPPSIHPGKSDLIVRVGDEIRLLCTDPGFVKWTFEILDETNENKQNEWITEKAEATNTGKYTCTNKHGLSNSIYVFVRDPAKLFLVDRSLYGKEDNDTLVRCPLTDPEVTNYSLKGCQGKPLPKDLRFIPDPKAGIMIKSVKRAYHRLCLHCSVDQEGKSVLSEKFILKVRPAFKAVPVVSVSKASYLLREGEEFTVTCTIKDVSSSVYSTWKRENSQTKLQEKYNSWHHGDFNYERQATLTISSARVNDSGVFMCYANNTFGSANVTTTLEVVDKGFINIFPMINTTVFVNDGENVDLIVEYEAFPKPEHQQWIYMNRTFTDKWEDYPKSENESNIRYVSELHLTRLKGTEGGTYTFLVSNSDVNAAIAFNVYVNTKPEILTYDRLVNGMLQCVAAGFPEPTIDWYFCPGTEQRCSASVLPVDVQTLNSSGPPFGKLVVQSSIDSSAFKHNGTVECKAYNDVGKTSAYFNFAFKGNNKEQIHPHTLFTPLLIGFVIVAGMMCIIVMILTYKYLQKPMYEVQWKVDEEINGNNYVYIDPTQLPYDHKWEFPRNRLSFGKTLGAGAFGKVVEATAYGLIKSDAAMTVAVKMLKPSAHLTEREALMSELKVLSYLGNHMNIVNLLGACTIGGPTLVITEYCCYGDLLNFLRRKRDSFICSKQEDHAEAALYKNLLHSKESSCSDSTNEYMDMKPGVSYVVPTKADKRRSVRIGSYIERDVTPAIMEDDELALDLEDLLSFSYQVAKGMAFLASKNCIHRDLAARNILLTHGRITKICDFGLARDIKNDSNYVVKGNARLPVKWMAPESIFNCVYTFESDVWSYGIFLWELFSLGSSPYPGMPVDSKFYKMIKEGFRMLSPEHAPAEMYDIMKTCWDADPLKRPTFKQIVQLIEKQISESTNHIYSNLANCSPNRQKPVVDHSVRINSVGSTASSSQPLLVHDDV
Chain of Mast/stem cell growth factor receptor Kit (Homo sapiens), P10721 [UNDEFINED MUTATION] (P10721 whole entry, looked up, stated change not applied, the tested form may be a part): as the sequence (P10721 whole entry V560D) above, with D560V counted along it
Chain of Mast/stem cell growth factor receptor Kit (Homo sapiens) (P10721 whole entry, the tested form may be a part): as the sequence (P10721 whole entry V560D) above, with D560V counted along it
Chain of Platelet-derived growth factor receptor beta (Homo sapiens) (P09619 whole entry, the tested form may be a part): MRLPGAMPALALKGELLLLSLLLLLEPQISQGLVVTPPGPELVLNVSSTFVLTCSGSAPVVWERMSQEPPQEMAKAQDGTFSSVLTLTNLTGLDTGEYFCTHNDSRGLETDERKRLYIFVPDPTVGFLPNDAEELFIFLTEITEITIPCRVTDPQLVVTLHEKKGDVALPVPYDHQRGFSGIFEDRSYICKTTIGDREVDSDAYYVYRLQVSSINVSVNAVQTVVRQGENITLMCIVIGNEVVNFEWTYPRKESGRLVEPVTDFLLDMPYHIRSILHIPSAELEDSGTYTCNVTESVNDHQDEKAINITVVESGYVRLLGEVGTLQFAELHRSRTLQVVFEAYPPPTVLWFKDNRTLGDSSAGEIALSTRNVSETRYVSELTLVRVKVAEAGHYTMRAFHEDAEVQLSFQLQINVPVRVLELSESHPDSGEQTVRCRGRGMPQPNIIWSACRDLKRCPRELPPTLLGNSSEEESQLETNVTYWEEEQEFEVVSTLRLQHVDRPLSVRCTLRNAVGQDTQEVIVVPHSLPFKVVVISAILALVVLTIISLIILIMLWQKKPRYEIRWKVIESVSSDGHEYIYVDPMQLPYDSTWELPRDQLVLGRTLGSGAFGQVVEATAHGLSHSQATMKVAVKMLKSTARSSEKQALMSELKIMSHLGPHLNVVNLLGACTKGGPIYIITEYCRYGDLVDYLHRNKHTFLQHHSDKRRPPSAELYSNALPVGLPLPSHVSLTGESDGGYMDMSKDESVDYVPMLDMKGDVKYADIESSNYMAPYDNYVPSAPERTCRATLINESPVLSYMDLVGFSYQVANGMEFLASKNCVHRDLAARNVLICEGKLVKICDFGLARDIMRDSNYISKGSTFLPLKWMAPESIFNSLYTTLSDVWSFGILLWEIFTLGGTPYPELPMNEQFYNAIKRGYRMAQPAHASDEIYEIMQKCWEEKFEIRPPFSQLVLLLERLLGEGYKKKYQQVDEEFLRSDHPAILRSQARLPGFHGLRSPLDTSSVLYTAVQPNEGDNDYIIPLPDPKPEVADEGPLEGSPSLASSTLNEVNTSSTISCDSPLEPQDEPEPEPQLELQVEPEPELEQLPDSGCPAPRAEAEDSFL
Chain of Mast/stem cell growth factor receptor Kit (Homo sapiens), P10721 [V560D,D816H] (P10721 whole entry V560D/D816H): as the sequence (P10721 whole entry V560D) above, with D816H counted along it

Consider `CCN(CC)CCNC(=O)c1c(C)[nH]c(/C=C2\C(=O)Nc3ccc(F)cc32)c1C` [SUNITINIB], for which, in series [1], the Activity turned out to be 87%. The concentration for 50% growth inhibition (GI50) is 631 nM in [2]; 30 nM in [3]; 114 nM in series [4]; 398 to 400 nM in series [5]; 214 nM in series [7]; 4 nM in series [8]. The GI50 in series [9] is 696 nM; in series [10] it was 271 nM; in [11], 12 nM; in [12], 782 nM. In addition, the GI50 at 72 h in series [6] was 4790 nM. Besides, the inhibition in vivo at 80 mg/kg in series [13] was over 100%.

With `Cc1ccc(NC(=O)c2ccc(CN3CCN(C)CC3)cc2)cc1Nc1nccc(-c2cccnc2)n1` [IMATINIB], the Activity in [14] and in series [19] was 0% in each case. Further, the inhibition in vivo at 300 mg/kg is 34% in [15] and 43% in series [21]. The GI50 in [2] is 567 nM; in series [16], 2750 nM; in series [4], 102 nM; in [17], 70 nM; in series [18], 312 nM; in series [5], 535 to 537 nM. The GI50 turned out to be 216 nM in series [7]; 192 nM in [20]; 17 nM in [8]; 1190 nM in [9]; 3950 nM in [11]; 669 nM in series [12]. In addition, the GI50 at 72 h in series [6] is over 10000 nM.

Take `Cn1cc(-c2cc3c(N4CCN(c5ncc([C@@](C)(N)c6ccc(F)cc6)cn5)CC4)ncnn3c2)cn1` [AVAPRITINIB]: the GI50 in series [22] stood at 8 nM; in series [23], 427 nM; in series [16], 69 nM; in [4], 22 nM; in [17], 42 nM; in [24] it was 117 nM. Further, the GI50 is 17 nM in series [5]; 292 nM in [25]; 860 nM in [26]; 19 nM in series [7]; 167 nM in [20]; 4950 nM in series [27]. In addition, the GI50 in [8] is 78 nM; in series [9] it was 29 nM; in series [10] it was 34 nM; in [11], 751 nM. For the same compound, the GI50 at 72 h in series [6] turned out to be 4080 nM.

Turning to `COc1cc(F)c2c(Nc3ccc(NC(=O)Cn4cc(C(C)C)nn4)cc3)ncnc2c1`, the GI50 in series [5] was 25 nM; in series [25], 2 nM; in [26], 68 nM; in series [27], over 10000 nM. Besides, the fraction unbound in series [28] was 0.003. Also, the GI50 at 72 h in [6] was over 10000 nM. Moreover, the Selectivity index (KDR GI50 / Kit GI50) in [29] was over 400.

For the compound `CNC(=O)c1cc(Oc2ccc(NC(=O)Nc3ccc(Cl)c(C(F)(F)F)c3)c(F)c2)ccn1` [REGORAFENIB], the GI50 is 2370 nM in series [22]; 522 nM in [2]; 549 nM in series [23]; 833 nM in [16]; 51 nM in [3]; 29 nM in series [4]. The GI50 in series [17] was 108 nM; in series [24], 943 nM; in [18], 47 nM; in series [5] it was 290 to 297 nM; in series [25], 231 to 234 nM; in series [26] it was 33 nM. The GI50 in [7] stood at 63 nM; in series [20] it was 114 nM; in [27], 114 nM; in series [9] it was 834 nM; in [10] it was 49 nM; in [11], 1270 nM. For the same compound, the inhibition in vivo at 100 mg/kg in series [30] is over 100%. The Activity in series [31] amounted to 39%. The GI50 at 72 h in [6] turned out to be 9950 nM.

The values are drawn from ChEMBL document CHEMBL4196201, “Discovery of N-(4-{[5-Fluoro-7-(2-methoxyethoxy)quinazolin-4-yl]amino}phenyl)-2-[4-(propan-2-yl)-1 H-1,2,3-triazol-1-yl]acetamide (AZD3229), a Potent Pan-KIT Mutant Inhibitor for the Treatment of Gastrointestinal Stromal Tumors” (J Med Chem, 2018).
